According to ChEMBL document CHEMBL1143245, “Large neutral amino acid transporter enables brain drug delivery via prodrugs” (J Med Chem, 2008):

Columns and labels:
[1] = target: Large neutral amino acids transporter small subunit 1 (Rattus norvegicus) (UniProt Q63016); test: Binding affinity at LAT1 in rat brain assessed Inhibition of [14C]L-leucine PA uptake at 70 uM; type: tissue-based
In short: (§1)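 In situ rat brain perfusion with pH 7.4 bicarbonate-buffered saline (37 °C, 95% O2/5% CO2). [14C]L-leucine 0.2 µCi/mL perfused 30 s alone (100% PA product) or co-perfused with 70 µM prodrug. PA product derived from brain radioactivity measured by liquid scintillation counting; [14C]sucrose (0.2 µCi/mL) used as vascular marker. Inhibition relative to control PA; n=3–5.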

[2] = Stability in rat brain assessed as half life of hydrolysis; type: ADME, tissue-based
In short: (§2)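 Enzymatic hydrolysis at 37 °C in rat serum diluted to 80%, brain homogenate diluted to 20%, or liver homogenate diluted to 50% (v/v) with 0.16 M phosphate buffer pH 7.4. Aliquots taken into acetonitrile to precipitate protein, then analysed by HPLC. Pseudo-first-order half-lives; n=3.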

[3] = target: Large neutral amino acids transporter small subunit 1 (Rattus norvegicus) (UniProt Q63016); test: Inhibition of [14C]L-leucine uptake at LAT1 in rat brain at 70 uM by perfusion technique; type: tissue-based; in short: as §1
[4] = (§3) Drug uptake in rat brain after 60 secs perfusion; type: ADME, tissue-based; conditions: brain, other: perfusion
In short: (§4)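 In situ rat brain perfusion, 60 s at 37 °C, with seven prodrug concentrations from 0 to 138 µM in bicarbonate-buffered saline pH 7.4. Vasculature then washed 30 s with cold (5 °C) prodrug-free medium. Brain hemisphere homogenised, acidified, ethyl acetate-extracted and analysed by HPLC. Km and Vmax from nonlinear Michaelis–Menten fit; mean ± SD, n=3.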

Brain [5] = test: as §3; type: ADME, tissue-based; conditions: in vivo, 1 min; in short: as §4
[6] = Stability in rat serum assessed as half life of hydrolysis; type: ADME, cell-free; in short: as §2
Brain [7] = test: Drug uptake in rat brain at 64 uM in presence of 2-aminobicyclo(2,2,1)heptane-2-carboxylic acid by perfusion technique; type: ADME, tissue-based; conditions: in vivo
In short: (§5)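 Rat brain perfused in situ for 60 s at 37 °C with 64 µM prodrug, alone or with 2 mM BCH added to the medium. Vasculature washed 30 s with cold prodrug-free medium. Brain uptake in pmol/mg/min quantified by HPLC after extraction; n=3; two-tailed independent t test.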

Brain [8] = test: Drug uptake in rat brain at 64 uM by perfusion technique; type: ADME, tissue-based; conditions: in vivo; in short: as §5
[9] = Stability in aqueous buffer at pH 7.4; type: physicochemical
In short: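 Chemical hydrolysis in 0.16 M phosphate buffer pH 7.4 (ionic strength 0.5) at 37 °C in a thermostatted water bath. Disappearance followed by HPLC; pseudo-first-order half-life; n=2.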

[10] = Stability in rat liver assessed as half life of hydrolysis; type: ADME, tissue-based; in short: as §2

Large neutral amino acids transporter small subunit 1 (Rattus norvegicus), sequence (Q63016 whole entry, looked up, the tested form may be a part): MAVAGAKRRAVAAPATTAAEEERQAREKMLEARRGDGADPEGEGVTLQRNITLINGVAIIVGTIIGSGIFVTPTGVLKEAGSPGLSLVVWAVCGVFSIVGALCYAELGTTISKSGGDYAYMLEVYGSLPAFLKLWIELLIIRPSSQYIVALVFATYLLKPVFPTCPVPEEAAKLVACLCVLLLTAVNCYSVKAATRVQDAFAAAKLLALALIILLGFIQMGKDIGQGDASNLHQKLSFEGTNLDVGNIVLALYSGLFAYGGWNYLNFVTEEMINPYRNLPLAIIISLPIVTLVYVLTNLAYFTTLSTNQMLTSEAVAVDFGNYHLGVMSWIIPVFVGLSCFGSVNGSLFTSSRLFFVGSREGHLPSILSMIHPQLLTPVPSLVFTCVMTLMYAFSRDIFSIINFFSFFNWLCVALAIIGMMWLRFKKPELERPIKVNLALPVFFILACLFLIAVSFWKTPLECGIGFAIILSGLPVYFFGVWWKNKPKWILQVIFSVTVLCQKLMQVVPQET

CC(C(=O)OCCOC(=O)[C@@H](N)Cc1ccccc1)c1cccc(C(=O)c2ccccc2)c1 (stereo partly drawn) gave an Activity [1] of 0.0282 mL/s/g.
Compound CC(C)CC(NC(=O)C(C)c1cccc(C(=O)c2ccccc2)c1)C(=O)O (stereo not drawn) has an Activity [1] of 0.0266 mL/s/g.
CC(C(=O)NC(Cc1ccccc1)C(=O)O)c1cccc(C(=O)c2ccccc2)c1 (stereo not drawn) showed an Activity [1] of 0.0191 mL/s/g.
Compound CC(C(=O)Oc1ccc(C[C@H](N)C(=O)O)cc1)c1cccc(C(=O)c2ccccc2)c1.Cl (stereo partly drawn) has a half-life [2] of 4.4 min, an inhibition [3] of 98.5% and a Km at 1 min [4] of 22.5 µM. For the same compound, the Vmax (Brain [5]) was 1.41 pmol/min/mg, the half-life [6] was 10.2 min and the Drug uptake (Brain [7]) was 0.362 pmol/min/mg. It also gave a Drug uptake (Brain [8]) of 0.846 pmol/min/mg, a half-life [9] of 1350 min and a half-life [10] of 2.8 min.
Work on CC(C)C[C@H](N)C(=O)OCCOC(=O)C(C)c1cccc(C(=O)c2ccccc2)c1 (stereo partly drawn) yielded an Activity [1] of 0.0212 mL/s/g.
